Results from ChEMBL document CHEMBL2311408, “Inhibition of norovirus 3CL protease by bisulfite adducts of transition state inhibitors” (Bioorg Med Chem Lett, 2013).

Columns and labels:
[1] = Cytotoxicity against human HG23 cells up to 320 uM; format: cell-based
[2] = Aqueous stability of the compound assessed as compound hydration in DMSO/water after 5 mins by Mass spectrometry; format: physicochemical
Procedure, shortened: (§1)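 The bisulfite adduct was placed in water. The species present (intact bisulfite adduct or hydrated aldehyde) were examined after 5 min of exposure and again after 24 h.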

Norovirus = assay: Antiviral activity against Norovirus infected in human HG23 cells; format: functional; conditions: read-out: ED50 (the source's name)
Procedure, shortened: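 Norovirus replicon-bearing cells, with inhibition of viral replication reported as ED50 in μM.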

[3] = Inhibition of Norovirus recombinant 3CL protease using Edans-EPDFHLQGPEDLAK-Dabcyl as substrate for 30 mins by fluorometry
[4] = Aqueous stability of the compound in DMSO/water after 24 hrs by Mass spectrometry; format: physicochemical; procedure, shortened: as §1
[5] = Stability of the compound in buffer solution at pH 7.4 assessed as formation of aldehyde form of compound within 1 hr; format: physicochemical; conditions: pH 7.4, 1 h
Procedure, shortened: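 The bisulfite adduct was placed in buffer solution at pH 7.4. Over about one hour, it was followed for dissociation to the free aldehyde and for hydration of that aldehyde.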

SMILES | Activity [1] | Stability [2] | EC50 (Norovirus) [nM] | IC50 [3] [nM] | Stability [4] | Stability [5]
CC(C)C[C@H](NC(=O)OCc1ccccc1)C(=O)N[C@H](C=O)CC1CCNC1=O (stereo partly specified) | Non-toxic | Unstable | 200 | 600 |  | 
CC(C)C[C@H](NC(=O)OCc1ccc(F)cc1)C(=O)N[C@@H](CC1CCNC1=O)C(O)S(=O)(=O)[O-].[Na+] (stereo partly specified) | Non-toxic |  | 400 |  |  | 
CC(C)C[C@H](NC(=O)OCc1cccc(F)c1)C(=O)N[C@H](C=O)CC1CCNC1=O (stereo partly specified) | Non-toxic |  | 300 | 700 |  | 
CC(C)C[C@H](NC(=O)OCc1cccc(F)c1)C(=O)N[C@@H](CC1CCNC1=O)C(O)S(=O)(=O)[O-].[Na+] (stereo partly specified) | Non-toxic |  | 200 |  |  | 
CC(C)C[C@H](NC(=O)OCCc1ccccc1)C(=O)N[C@H](C=O)CC1CCNC1=O (stereo partly specified) | Non-toxic |  | 1100 | 1900 |  | 
CC(C)C[C@H](NC(=O)OCCc1ccccc1)C(=O)N[C@@H](CC1CCNC1=O)C(O)S(=O)(=O)[O-].[Na+] (stereo partly specified) | Non-toxic |  | 1000 |  |  | 
CC(C)C[C@H](NC(=O)OCCC1CCCCC1)C(=O)N[C@H](C=O)CC1CCNC1=O (stereo partly specified) | Toxic |  | 300 | 600 |  | 
CC(C)C[C@H](NC(=O)OCCC1CCCCC1)C(=O)N[C@@H](CC1CCNC1=O)C(O)S(=O)(=O)[O-].[Na+] (stereo partly specified) | Toxic |  | 300 |  |  | 
CCOC(=O)N[C@@H](C)C(=O)N[C@@H](CC1CCNC1=O)C(O)(C(=O)NC1CC1)S(=O)(=O)[O-].[Na+] (stereo partly specified) | Non-toxic |  | 800 | 5300 |  | 
CC(C)C[C@H](NC(=O)OCc1ccccc1)C(=O)N[C@@H](CC1CCNC1=O)C(O)S(=O)(=O)[O-].[Na+] (stereo partly specified) | Non-toxic |  | 300 |  | Stable | Stable
CCC[C@H](NC(=O)OCc1ccccc1)C(=O)N[C@H](C=O)CC1CCNC1=O (stereo partly specified) | Non-toxic |  | 2300 | 6100 |  | 
CCC[C@H](NC(=O)OCc1ccccc1)C(=O)N[C@@H](CC1CCNC1=O)C(O)S(=O)(=O)[O-].[Na+] (stereo partly specified) | Non-toxic |  | 1500 |  |  | 
CCCC[C@H](NC(=O)OCc1ccccc1)C(=O)N[C@H](C=O)CC1CCNC1=O (stereo partly specified) | Non-toxic |  | 1200 | 4500 |  | 
CCCC[C@H](NC(=O)OCc1ccccc1)C(=O)N[C@@H](CC1CCNC1=O)C(O)S(=O)(=O)[O-].[Na+] (stereo partly specified) | Non-toxic |  | 1300 |  |  | 
O=C[C@H](CC1CCNC1=O)NC(=O)[C@H](CC1CCCCC1)NC(=O)OCc1ccccc1 (stereo partly specified) | Non-toxic |  | 50 | 500 |  | 
O=C(N[C@@H](CC1CCCCC1)C(=O)N[C@@H](CC1CCNC1=O)C(O)S(=O)(=O)[O-])OCc1ccccc1.[Na+] (stereo partly specified) | Non-toxic |  | 60 |  |  | 
O=C[C@H](CC1CCNC1=O)NC(=O)[C@H](Cc1ccccc1)NC(=O)OCc1ccccc1 (stereo partly specified) | Non-toxic |  | 1800 | 5100 |  | 
O=C(N[C@@H](Cc1ccccc1)C(=O)N[C@@H](CC1CCNC1=O)C(O)S(=O)(=O)[O-])OCc1ccccc1.[Na+] (stereo partly specified) | Non-toxic |  | 1100 |  |  | 
CC(C)C[C@H](NC(=O)OCc1ccc(F)cc1)C(=O)N[C@H](C=O)CC1CCNC1=O (stereo partly specified) | Non-toxic |  | 500 | 1800 |  | 
